Source: ChEMBL document CHEMBL1799960, “Diadenosine 5',5''-(boranated)polyphosphonate analogues as selective nucleotide pyrophosphatase/phosphodiesterase inhibitors” (J Med Chem, 2010)
Calls of active or inactive are those of the source. The calls are words filed in the database; no cut-off is given here.

How the values were obtained:
[1] = target: T1, Ectonucleoside triphosphate diphosphohydrolase 1 (Homo sapiens) (UniProt P49961); test: Activity of human NTPDase1 expressed in COS7 cells assessed as amount of inorganic phosphate released using ATP as the substrate at 100 uM after 15 mins by malachite green reagent method; type: cell-based; conditions: COS-7
T1 sequence (whole entry): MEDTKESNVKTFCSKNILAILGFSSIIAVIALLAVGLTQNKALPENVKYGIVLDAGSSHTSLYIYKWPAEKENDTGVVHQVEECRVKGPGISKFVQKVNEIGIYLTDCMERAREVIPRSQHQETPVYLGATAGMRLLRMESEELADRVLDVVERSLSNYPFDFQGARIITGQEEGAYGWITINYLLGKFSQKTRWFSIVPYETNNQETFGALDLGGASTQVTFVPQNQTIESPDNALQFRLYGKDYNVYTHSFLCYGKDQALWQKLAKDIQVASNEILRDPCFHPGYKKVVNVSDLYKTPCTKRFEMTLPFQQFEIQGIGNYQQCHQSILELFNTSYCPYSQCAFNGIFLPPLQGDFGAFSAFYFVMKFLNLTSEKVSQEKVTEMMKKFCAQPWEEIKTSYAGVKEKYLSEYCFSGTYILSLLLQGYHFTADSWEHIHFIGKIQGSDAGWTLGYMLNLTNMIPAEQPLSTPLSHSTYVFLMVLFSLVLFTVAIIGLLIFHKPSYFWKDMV
Outline: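 Crude membrane-enriched protein extract of transiently transfected COS-7 cells, preincubated 3 min at 37 °C in Tris-Ringer buffer pH 7.3. Reaction started with 100 μM ATP, or with the analogue alone at 100 μM to test it as substrate. Stopped after 15 min with malachite green reagent; released Pi read at 630 nm. Mean ± SD, n = 3.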

[2] = target: T2, Ectonucleotide pyrophosphatase/phosphodiesterase family member 1 (Homo sapiens) (UniProt P22413); test: Activity of human NPP1 expressed in COS7 cells assessed as production of p-nitrophenol using Ap5A as the substrate at 100 uM after 30 mins by malachite green reagent method; type: cell-based; conditions: COS-7
T2 sequence (whole entry): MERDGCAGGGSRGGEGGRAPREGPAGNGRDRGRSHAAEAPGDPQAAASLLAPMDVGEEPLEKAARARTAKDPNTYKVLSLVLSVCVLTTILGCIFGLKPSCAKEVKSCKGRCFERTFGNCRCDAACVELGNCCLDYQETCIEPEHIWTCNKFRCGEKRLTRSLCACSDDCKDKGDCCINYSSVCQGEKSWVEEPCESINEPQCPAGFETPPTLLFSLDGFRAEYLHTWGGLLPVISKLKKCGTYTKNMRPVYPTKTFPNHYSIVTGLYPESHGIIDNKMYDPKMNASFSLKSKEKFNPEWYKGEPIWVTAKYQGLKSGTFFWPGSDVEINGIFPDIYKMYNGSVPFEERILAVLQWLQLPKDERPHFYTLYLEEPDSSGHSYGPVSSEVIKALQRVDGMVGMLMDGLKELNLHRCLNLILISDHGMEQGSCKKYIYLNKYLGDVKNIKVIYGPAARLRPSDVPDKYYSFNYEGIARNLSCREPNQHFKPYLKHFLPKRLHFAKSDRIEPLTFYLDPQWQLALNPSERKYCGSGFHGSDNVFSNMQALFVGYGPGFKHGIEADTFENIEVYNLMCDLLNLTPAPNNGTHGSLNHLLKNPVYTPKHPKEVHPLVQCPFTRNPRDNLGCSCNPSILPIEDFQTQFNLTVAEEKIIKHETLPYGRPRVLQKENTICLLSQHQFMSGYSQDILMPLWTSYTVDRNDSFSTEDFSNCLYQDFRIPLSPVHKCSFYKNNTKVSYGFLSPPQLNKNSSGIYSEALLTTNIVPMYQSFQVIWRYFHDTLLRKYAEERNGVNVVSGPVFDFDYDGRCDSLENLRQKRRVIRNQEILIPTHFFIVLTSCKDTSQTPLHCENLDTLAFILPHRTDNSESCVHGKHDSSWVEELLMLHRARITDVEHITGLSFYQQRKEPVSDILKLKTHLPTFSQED

[3] = target: T1, Ectonucleoside triphosphate diphosphohydrolase 1 (Homo sapiens); test: Inhibition of human NTPDase1 expressed in COS7 cells assessed as amount of inorganic phosphate released using ATP as the substrate at 100 uM after 15 mins by malachite green reagent method; type: cell-based; conditions: COS-7
Outline: (§1)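 Protein extracts of transfected COS-7 cells (ecto-5'-nucleotidase: 100 μM AMP substrate; NTPDases: 100 μM ATP) were preincubated 3 min at 37 °C in Tris-Ringer pH 7.3 with inhibitor at 100 μM final. After 15 min, malachite green stop; Pi read at 630 nm. Activity given as % of substrate-only control. Mean ± SD of three experiments in triplicate.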

[4] = target: T3, Ectonucleoside triphosphate diphosphohydrolase 2 (Homo sapiens) (UniProt Q9Y5L3); test: Inhibition of human NTPDase2 expressed in COS7 cells assessed as amount of inorganic phosphate released using ATP as the substrate at 100 uM after 15 mins by malachite green reagent method; type: cell-based; conditions: COS-7; outline: as §1
T3 sequence (whole entry): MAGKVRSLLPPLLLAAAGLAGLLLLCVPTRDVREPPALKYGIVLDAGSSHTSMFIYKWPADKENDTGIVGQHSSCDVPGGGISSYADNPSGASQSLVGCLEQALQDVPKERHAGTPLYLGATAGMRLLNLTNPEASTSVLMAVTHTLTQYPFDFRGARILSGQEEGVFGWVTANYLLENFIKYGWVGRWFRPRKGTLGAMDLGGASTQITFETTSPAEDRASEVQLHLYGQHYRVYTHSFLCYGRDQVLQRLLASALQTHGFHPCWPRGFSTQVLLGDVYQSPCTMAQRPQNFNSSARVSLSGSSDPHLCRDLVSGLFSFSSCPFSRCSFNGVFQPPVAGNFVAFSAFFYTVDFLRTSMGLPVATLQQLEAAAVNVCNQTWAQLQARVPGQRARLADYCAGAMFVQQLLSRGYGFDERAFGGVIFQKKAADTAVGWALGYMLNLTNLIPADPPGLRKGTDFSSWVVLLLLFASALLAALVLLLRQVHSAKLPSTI

[5] = target: T2, Ectonucleotide pyrophosphatase/phosphodiesterase family member 1 (Homo sapiens); test: Inhibition of human NPP1 expressed in COS7 cells assessed as amount of inorganic phosphate released using ATP as the substrate at 100 uM after 15 mins by malachite green reagent method; type: cell-based; conditions: COS-7
[6] = target: T2, Ectonucleotide pyrophosphatase/phosphodiesterase family member 1 (Homo sapiens); test: Inhibition of human NPP1 in human Saos2 cells assessed as production of p-nitrophenol using pnp-TMP as the substrate […]; type: cell-based; conditions: SAOS-2
P2Y purinoceptor 1 = P2Y purinoceptor 1 (Homo sapiens, UniProt P47900); test: Agonist activity at GFP tagged-human P2Y1 receptor expressed in human 1321N1 cells assessed as elevation in calcium level after 30 mins by fluorescence spectrophotometric analysis; type: functional, cell-based
[7] = target: 5'-nucleotidase (Homo sapiens) (UniProt P21589); test: Inhibition of human Ecto-5'-nucleotidase expressed in COS7 cells assessed as amount of inorganic phosphate released using AMP as the substrate at 100 uM after 15 mins by malachite green reagent method; conditions: COS-7
Chain of 5'-nucleotidase (Homo sapiens) (P21589 whole entry): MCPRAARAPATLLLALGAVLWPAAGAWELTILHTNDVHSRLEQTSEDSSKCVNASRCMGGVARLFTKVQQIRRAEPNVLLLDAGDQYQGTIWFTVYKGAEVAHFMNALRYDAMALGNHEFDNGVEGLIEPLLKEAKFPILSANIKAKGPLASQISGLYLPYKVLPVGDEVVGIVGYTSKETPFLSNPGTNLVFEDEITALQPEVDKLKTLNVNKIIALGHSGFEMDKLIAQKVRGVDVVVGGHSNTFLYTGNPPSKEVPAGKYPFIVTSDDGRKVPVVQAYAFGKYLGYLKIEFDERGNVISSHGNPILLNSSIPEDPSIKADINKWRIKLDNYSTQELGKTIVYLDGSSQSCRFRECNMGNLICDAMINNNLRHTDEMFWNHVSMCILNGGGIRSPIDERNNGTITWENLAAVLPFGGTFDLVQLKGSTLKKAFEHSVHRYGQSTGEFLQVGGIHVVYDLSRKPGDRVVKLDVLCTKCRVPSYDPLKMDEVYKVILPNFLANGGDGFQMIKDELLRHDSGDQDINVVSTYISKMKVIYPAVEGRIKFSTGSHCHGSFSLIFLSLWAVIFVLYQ

Chain of P2Y purinoceptor 1 (P47900 whole entry): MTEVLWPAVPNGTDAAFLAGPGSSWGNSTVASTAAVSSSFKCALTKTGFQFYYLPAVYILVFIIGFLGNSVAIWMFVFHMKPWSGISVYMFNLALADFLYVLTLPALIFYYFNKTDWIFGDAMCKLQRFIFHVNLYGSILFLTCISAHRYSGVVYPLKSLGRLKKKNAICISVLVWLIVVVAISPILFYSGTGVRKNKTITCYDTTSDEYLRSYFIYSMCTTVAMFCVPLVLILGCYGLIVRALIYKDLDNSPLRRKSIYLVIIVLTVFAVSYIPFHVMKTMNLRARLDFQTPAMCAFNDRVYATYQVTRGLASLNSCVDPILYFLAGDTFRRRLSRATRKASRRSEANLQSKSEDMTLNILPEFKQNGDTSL

Row | Activity [1] [%] | Activity [2] [%] | inhibition [3] | inhibition [4] [%] | inhibition [5] [%] | inhibition [6] [%] | EC50 (P2Y purinoceptor 1) [µM] | inhibition [7] | Compound
1 | 1.1 | 2.3 | inactive | 10 | > 90 | 80 | 30 | 80% | Nc1ncnc2c1ncn2[C@H]1C[C@H](O)[C@@H](COP(=O)(O)CP(=O)(O)OP(=O)(O)CP(=O)(O)OC[C@H]2O[C@@H](n3cnc4c(N)ncnc43)C[C@@H]2O)O1
2 | 0.5 | 7.5 | inactive | 10 | > 90 | 90 | 0.3 | inactive | BP(=O)(OP(=O)(O)CP(=O)(O)OC[C@H]1O[C@@H](n2cnc3c(N)ncnc32)[C@H](O)[C@@H]1O)OP(=O)(O)CP(=O)(O)OC[C@H]1O[C@@H](n2cnc3c(N)ncnc32)[C@H](O)[C@@H]1O
3 |  |  | inactive | 10 | 70 | 90 | ≥ 30 | inactive | BP(=O)(OP(=O)(O)CP(=O)(O)OC[C@H]1O[C@@H](n2cnc3c(N)ncnc32)C[C@@H]1O)OP(=O)(O)CP(=O)(O)OC[C@H]1O[C@@H](n2cnc3c(N)ncnc32)C[C@@H]1O
4 | 1.5 | 13 | inactive | 10 | 70 | 80 | 9 | 90% | Nc1ncnc2c1ncn2[C@@H]1O[C@H](COP(=O)(O)CP(=O)(O)OP(=O)(O)CP(=O)(O)OC[C@H]2O[C@@H](n3cnc4c(N)ncnc43)[C@H](O)[C@@H]2O)[C@@H](O)[C@H]1O
